Activity and viability data for 16 compounds are collected here from ChEMBL document CHEMBL4665625, “New pyrido[3,4-g]quinazoline derivatives as CLK1 and DYRK1A inhibitors: synthesis, biological evaluation and binding mode analysis” (Eur J Med Chem, 2019).

Data set [1] is filed under the species Sus scrofa domesticus. In words: Inhibition of porcine brain CK1delta/epsilon assessed as residual activity at 1 uM using RRKHAAIGSpAYSITA as substrate in presence of [gamma-33P]ATP relative to control. In kind it is tissue-based.
Data set [2] deals with T1, Glycogen synthase kinase-3 (Sus scrofa) (UniProt B2LUN4+I6LNT8). In words: Inhibition of porcine brain GSK-3alpha/beta assessed as residual activity at 1 uM using YRRAAVPPSPSLSRHSSPHQSpEDEEE as substrate in presence of [gamma-33P]ATP relative to control. In kind it is tissue-based. The note with it: Sus scrofa domesticus. Summed up:
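Affinity-purified porcine brain GSK-3α/β with 0.01 µg/µl GS-1 peptide (phosphoserine-primed) as substrate and 15 µM [γ-33P]ATP. Buffer was 25 mM Tris-HCl pH 7.5, 10 mM MgCl2, 1 mM EGTA, 1 mM DTT, 50 µg/ml heparin and 0.15 mg/ml BSA. Radioactive incorporation was compared with DMSO-dilution controls, in triplicate.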

Data set [3] concerns the target T2, Cyclin-dependent kinase 5/CDK5 activator 1 (Homo sapiens) (UniProt Q00535+Q15078). Put plainly: Inhibition of recombinant human CDK5/p25 expressed in bacteria assessed as residual activity at 1 uM using histone H1 as substrate in presence of [gamma-33P]ATP relative to control. Summed up:
(§1)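 Human recombinant CDK5/p25 (bacterially expressed) assayed with 0.8 μg/μl histone H1 as substrate and 15 μM [γ-33P]ATP. Residual activity versus DMSO controls, triplicate.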

Data set [4] is filed under the species Sus scrofa domesticus. In words: Inhibition of porcine brain CK1delta/epsilon assessed as residual activity at 10 uM using RRKHAAIGSpAYSITA as substrate in presence of [gamma-33P]ATP relative to control. In kind it is tissue-based.
Data set [5] deals with Dual specificity protein kinase CLK1 (Mus musculus) (UniProt P22518). In words: Inhibition of recombinant mouse CLK1 expressed in bacteria assessed as residual activity at 1 uM using GRSRSRSRSRSR as substrate in presence of [gamma-33P]ATP relative to control.
Dual specificity protein kinase CLK1 (Mus musculus), sequence (P22518 whole entry, looked up, the tested form may be a part): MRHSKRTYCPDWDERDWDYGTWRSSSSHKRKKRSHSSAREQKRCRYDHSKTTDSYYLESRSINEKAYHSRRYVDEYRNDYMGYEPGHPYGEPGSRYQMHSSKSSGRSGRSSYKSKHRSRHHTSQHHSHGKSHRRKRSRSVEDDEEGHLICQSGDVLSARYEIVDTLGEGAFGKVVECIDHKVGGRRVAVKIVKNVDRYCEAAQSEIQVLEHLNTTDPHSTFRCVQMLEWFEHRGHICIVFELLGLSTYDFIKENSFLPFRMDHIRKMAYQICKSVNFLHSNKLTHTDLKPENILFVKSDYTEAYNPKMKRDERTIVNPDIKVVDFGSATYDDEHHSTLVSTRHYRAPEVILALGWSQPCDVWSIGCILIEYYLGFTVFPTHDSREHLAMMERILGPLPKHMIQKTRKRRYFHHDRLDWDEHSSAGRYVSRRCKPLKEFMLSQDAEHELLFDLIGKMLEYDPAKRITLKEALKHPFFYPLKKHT
Data set [6] addresses T1, Glycogen synthase kinase-3 (Sus scrofa). In words: Inhibition of porcine brain GSK-3alpha/beta assessed as residual activity at 10 uM using YRRAAVPPSPSLSRHSSPHQSpEDEEE as substrate in presence of [gamma-33P]ATP relative to control. In kind it is tissue-based. The note with it: Sus scrofa domesticus.
Data set [7] has as its target Dual specificity tyrosine-phosphorylation-regulated kinase 1A (Rattus norvegicus) (UniProt Q63470). In words: Inhibition of rat DYRK1A kinase domain (1 to 499 residues) expressed in bacteria assessed as residual activity at 10 uM using KKISGRLSPIMTEQ as substrate in presence of [gamma-33P]ATP relative to control. In a few lines: (§2)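 Buffer: 10 mM MgCl2, 1 mM EGTA, 1 mM DTT, 25 mM Tris-HCl pH 7.5, 50 μg/ml heparin, 0.15 mg/ml BSA.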

For data set [8], the target named is T2, Cyclin-dependent kinase 5/CDK5 activator 1 (Homo sapiens). Put plainly: Inhibition of recombinant human CDK5/p25 expressed in bacteria assessed as residual activity at 10 uM using histone H1 as substrate in presence of [gamma-33P]ATP relative to control. Summed up:
as §1

Data set [9] concerns the target Dual specificity protein kinase CLK1 (Mus musculus) (UniProt P22518). In words: Inhibition of recombinant mouse CLK1 expressed in bacteria assessed as residual activity at 10 uM using GRSRSRSRSRSR as substrate in presence of [gamma-33P]ATP relative to control.
For data set [10], the target named is Dual specificity tyrosine-phosphorylation-regulated kinase 1A (Rattus norvegicus) (UniProt Q63470). In words: Inhibition of rat DYRK1A kinase domain (1 to 499 residues) expressed in bacteria assessed as residual activity at 1 uM using KKISGRLSPIMTEQ as substrate in presence of [gamma-33P]ATP relative to control. Summed up: as §2
The next data set deals with SH-SY5Y. In words: Antiproliferative activity against human SH-SY5Y cells assessed as cell viability at 2 uM after 48 hrs by CellTiter96 AQueous assay relative to control. In kind it is functional. The settings on record: read-out: Activity. In a few lines:
(§3)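 Cells grown in McCoy's 5a (HCT116), DMEM (SH-SY5Y, MDA-MB231, U-2 OS) or DMEM:F12 (hTERT-RPE1), each with 10% fetal calf serum, 2 mM L-glutamine, penicillin/streptomycin. Exposed to compound at 2 μM for 48 h; viability read by CellTiter96 AQueous per manufacturer, as % of DMSO-treated cells. Triplicate, mean ± SD; staurosporine as positive control.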

The test system of another data set is MDA-MB-231. In words: Antiproliferative activity against human MDA-MB-231 cells assessed as cell viability at 2 uM after 48 hrs by CellTiter96 AQueous assay relative to control. The class given is functional. The settings on record: read-out: Activity. Summed up: as §3
A short description of data set [11]: Antiproliferative activity against hTERT-RPE1 cells assessed as cell viability at 2 uM after 48 hrs by CellTiter96 AQueous assay relative to control. The class given is cell-based, TERT-RPE1. The note with it: human, read-out: Activity. Summed up:
as §3

The next data set has as its system U2OS. In words: Antiproliferative activity against human U2OS cells assessed as cell viability at 2 uM after 48 hrs by CellTiter96 AQueous assay relative to control. The class given is functional. The settings on record: read-out: Activity. Summed up:
as §3

In another data set the test system is HCT-116. In words: Antiproliferative activity against human HCT116 cells assessed as cell viability at 2 uM after 48 hrs by CellTiter96 AQueous assay relative to control. In kind it is functional. The note with it: read-out: Activity. Summed up:
as §3

T2 sequence (Q00535 whole entry): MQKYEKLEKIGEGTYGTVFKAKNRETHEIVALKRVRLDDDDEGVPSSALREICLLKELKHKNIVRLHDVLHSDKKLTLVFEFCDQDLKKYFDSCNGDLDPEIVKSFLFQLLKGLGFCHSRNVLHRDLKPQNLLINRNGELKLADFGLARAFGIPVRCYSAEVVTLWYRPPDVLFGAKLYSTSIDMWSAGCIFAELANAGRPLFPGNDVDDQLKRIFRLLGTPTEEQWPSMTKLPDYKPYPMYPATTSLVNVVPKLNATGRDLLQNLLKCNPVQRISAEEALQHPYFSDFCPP
T2 sequence (Q15078 99-307 partner limits assumed): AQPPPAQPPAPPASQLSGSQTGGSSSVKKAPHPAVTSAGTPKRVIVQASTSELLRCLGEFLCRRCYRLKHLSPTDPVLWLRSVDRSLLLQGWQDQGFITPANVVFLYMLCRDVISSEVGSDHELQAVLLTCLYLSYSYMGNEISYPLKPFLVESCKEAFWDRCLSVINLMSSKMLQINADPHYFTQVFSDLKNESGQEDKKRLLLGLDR

For `Nc1c2ccncc2cc2cnc(NCCN3CCCCC3)nc12`, the Activity in the data set listed under Sus scrofa domesticus [1] came out at 74%; in data set [2], 43%; in data set [3] it was 95%; in the data set filed under Sus scrofa domesticus [4], 52%; in data set [5] it was 44%; in data set [6], 24%. Moreover, the Activity in [7] turned out to be 16%; in [8], 76%; in data set [9], 11%; in [10] it was 37%.

For the compound `Nc1ncc2cc3cnccc3c(N)c2n1`, the viability at 2 µM was 0.9% with SH-SY5Y, 43.4% with MDA-MB-231, 0.4% in the data set with U2OS and 1.3% in the data set with HCT-116. Besides, the viability at 48 h, 2 µM in [11] came to 0.2%.

For `Nc1c2ccncc2cc2cnc(-c3ccccc3)nc12`, the Activity in the data set listed under Sus scrofa domesticus [1] came out at 62%; in data set [2], 85%; in data set [3] it was 92%; in the data set filed under Sus scrofa domesticus [4], 51%; in [5], 68%; in [6] it was 40%. In addition, the Activity was found to be 41% in [7], 65% in data set [8], 32% in data set [9] and 80% in data set [10].

In the case of `O=[N+]([O-])c1c2ccncc2cc2cnc(-c3ccccc3)nc12`, the Activity in the data set listed under Sus scrofa domesticus [1] turned out to be 100%; in [2], 100%; in [3], 100%; in the data set listed under Sus scrofa domesticus [4], 57%; in data set [5], 71%; in data set [6] it was 100%. For the same compound, the Activity in [7] was 38%; in data set [8], 62%; in data set [9] it was 17%; in data set [10], 100%.

As to `CCN(CC)CCNc1ncc2cc3cnccc3c(N)c2n1`, the Activity in the data set listed under Sus scrofa domesticus [1] worked out at 91%; in data set [2] it was 73%; in data set [3] it was 97%; in the data set listed under Sus scrofa domesticus [4] it was 60%; in [5] it was 31%; in data set [6], 34%. The Activity came out at 6% in data set [7], 40% in [8], 3% in [9] and 49% in data set [10].

Consider `Nc1c2ccncc2cc2cnc(NCCCN3CCCCC3)nc12`, for which the Activity amounted to 76% in the data set filed under Sus scrofa domesticus [1]; 51% in data set [2]; 100% in data set [3]; 48% in the data set filed under Sus scrofa domesticus [4]; 30% in [5]; 30% in [6]. In addition, the Activity in [7] is 4%; in data set [8], 62%; in data set [9], 4%; in [10], 26%.

For `O=[N+]([O-])c1c2ccncc2cc2cnc(NCCN3CCCCC3)nc12`, the Activity in the data set filed under Sus scrofa domesticus [1] stood at 81%; in data set [2], 39%; in data set [3] it was 96%; in the data set listed under Sus scrofa domesticus [4] it was 37%; in data set [5], 42%; in data set [6] it was 1%. The Activity is 26% in data set [7], 85% in data set [8], 1% in [9] and 52% in [10].

In the case of `O=[N+]([O-])c1c2ccncc2cc2cnc(NCCN3CCOCC3)nc12`, the Activity in the data set listed under Sus scrofa domesticus [1] was found to be 93%; in data set [2] it was 88%; in [3], 100%; in the data set listed under Sus scrofa domesticus [4], 75%; in data set [5], 36%; in data set [6], 43%. Also, the Activity in [7] worked out at 20%; in [8], 69%; in data set [9], 5%; in [10], 73%.

Take `O=[N+]([O-])c1c2ccncc2cc2cnc(NCCN3CCCC3)nc12`: the Activity in the data set filed under Sus scrofa domesticus [1] was 92%; in data set [2], 81%; in [3] it was 100%; in the data set filed under Sus scrofa domesticus [4], 73%; in data set [5], 27%; in [6], 33%. Besides, the Activity in [7] was found to be 29%; in data set [8], 83%; in data set [9] it was 7%; in [10], 83%.

Consider `CCN(CC)CCNc1ncc2cc3cnccc3c([N+](=O)[O-])c2n1`, for which the Activity in the data set listed under Sus scrofa domesticus [1] came to 91%; in data set [2], 74%; in data set [3] it was 100%; in the data set filed under Sus scrofa domesticus [4] it was 78%; in [5] it was 46%; in data set [6], 26%. The Activity was 47% in data set [7], 79% in [8], 8% in [9] and 88% in [10].

For `Nc1c2ccncc2cc2cnc(NCCN3CCCC3)nc12`, the Activity in the data set listed under Sus scrofa domesticus [1] was 90%; in data set [2], 62%; in data set [3] it was 100%; in the data set filed under Sus scrofa domesticus [4], 61%; in data set [5], 33%; in data set [6], 29%. For the same compound, the Activity was 7% in data set [7], 51% in data set [8], 4% in data set [9] and 54% in [10].

Turning to `CN(C)CCNc1ncc2cc3cnccc3c(N)c2n1`, the Activity in the data set filed under Sus scrofa domesticus [1] is 78%; in data set [2], 58%; in data set [3], 96%; in the data set filed under Sus scrofa domesticus [4], 82%; in data set [5], 51%; in [6], 48%. Moreover, the Activity in data set [7] amounted to 32%; in data set [8], 86%; in data set [9] it was 21%; in data set [10] it was 60%.

In the case of `CN(C)CCCNc1ncc2cc3cnccc3c([N+](=O)[O-])c2n1`, the Activity in the data set filed under Sus scrofa domesticus [1] came to 86%; in data set [2], 80%; in data set [3], 100%; in the data set listed under Sus scrofa domesticus [4] it was 59%; in data set [5] it was 27%; in data set [6], 24%. For the same compound, the Activity came to 31% in data set [7], 64% in [8], 3% in data set [9] and 84% in [10].

Regarding `CN1CCN(CCNc2ncc3cc4cnccc4c([N+](=O)[O-])c3n2)CC1`, the Activity in the data set listed under Sus scrofa domesticus [1] turned out to be 63%; in data set [2], 69%; in [3], 84%; in the data set listed under Sus scrofa domesticus [4] it was 38%; in data set [5], 32%; in data set [6] it was 22%. In addition, the Activity turned out to be 6% in data set [7], 77% in data set [8], 0% in data set [9] and 32% in [10].

Turning to `O=[N+]([O-])c1c2ccncc2cc2cnc(NCCCN3CCCC3)nc12`, the Activity in the data set listed under Sus scrofa domesticus [1] stood at 100%; in data set [2], 78%; in data set [3] it was 100%; in the data set listed under Sus scrofa domesticus [4], 37%; in [5] it was 37%; in data set [6], 24%. In addition, the Activity amounted to 6% in [7], 50% in [8], 5% in [9] and 87% in [10].

Take `CCN(CC)CCCNc1ncc2cc3cnccc3c([N+](=O)[O-])c2n1`: the Activity in the data set listed under Sus scrofa domesticus [1] was determined as 87%; in data set [2], 92%; in data set [3], 100%; in the data set filed under Sus scrofa domesticus [4] it was 59%; in [5], 31%; in data set [6], 24%. Also, the Activity in data set [7] was determined as 23%; in [8], 50%; in [9], 4%; in data set [10], 72%.
